Ends that are not written are not given here.
Experiments:
[1] = patients, long-term studies; cited from earlier work
IL17RC = molecular target: T1, IL17RC (Homo sapiens, UniProt Q8NAC3); assay: ELISA binding assay, IL17RC; settings: read at 450 nm
T1 sequence (Q8NAC3 21-791): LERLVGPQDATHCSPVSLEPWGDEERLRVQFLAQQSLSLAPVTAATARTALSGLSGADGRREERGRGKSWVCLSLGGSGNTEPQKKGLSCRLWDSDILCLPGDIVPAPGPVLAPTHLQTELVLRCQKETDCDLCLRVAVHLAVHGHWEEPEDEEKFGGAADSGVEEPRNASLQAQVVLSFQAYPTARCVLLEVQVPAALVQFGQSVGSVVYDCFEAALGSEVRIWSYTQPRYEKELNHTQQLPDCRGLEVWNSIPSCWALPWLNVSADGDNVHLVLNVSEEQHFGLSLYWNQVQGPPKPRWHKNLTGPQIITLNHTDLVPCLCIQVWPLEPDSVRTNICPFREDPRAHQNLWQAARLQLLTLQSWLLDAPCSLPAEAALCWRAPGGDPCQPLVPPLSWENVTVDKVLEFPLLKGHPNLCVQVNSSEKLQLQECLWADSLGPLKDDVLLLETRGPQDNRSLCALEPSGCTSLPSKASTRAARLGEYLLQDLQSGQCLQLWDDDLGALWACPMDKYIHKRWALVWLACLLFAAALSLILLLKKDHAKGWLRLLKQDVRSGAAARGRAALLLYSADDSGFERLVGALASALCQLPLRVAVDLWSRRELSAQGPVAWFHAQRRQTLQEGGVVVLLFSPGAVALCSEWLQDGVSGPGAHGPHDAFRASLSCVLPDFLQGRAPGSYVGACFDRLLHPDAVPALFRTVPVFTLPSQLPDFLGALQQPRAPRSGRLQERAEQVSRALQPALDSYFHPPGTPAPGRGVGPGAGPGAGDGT

IL17A = IL17A (Homo sapiens, UniProt Q16552); assay: ELISA binding assay, IL17A; settings: read at 450 nm
IL17F = molecular target: T2, IL17F (Homo sapiens, UniProt Q96PD4); assay: ELISA binding assay, IL17F; settings: read at 450 nm
T2 sequence (Q96PD4 31-163): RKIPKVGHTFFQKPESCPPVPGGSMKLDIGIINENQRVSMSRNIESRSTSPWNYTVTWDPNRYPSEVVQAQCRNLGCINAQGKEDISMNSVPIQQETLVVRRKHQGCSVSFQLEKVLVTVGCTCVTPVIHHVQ

RAW264.7 cells = assay: Cytotoxicity, CCK-8 assay; format: cell-based, murine; settings: RAW264.7, normal and IL17RA-deficient cells, varying concentrations, 24 h
Summary of the method: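 RAW264.7 cells were cultured in RPMI1640 (0.05 mM β-mercaptoethanol, 10% FBS) and polarized to M1 with 1 µg/ml LPS plus 20 ng/ml IFNγ for 24 h. IL17RA was knocked down by siRNA transfection, with cells harvested at 48 h. Normal and knockdown cells (1 × 10⁴ cells/ml) were treated 24 h with varied test compound concentrations. CCK-8 was added for 4 h, then absorbance read at 450 nm. Mean ± SEM, ≥3 independent experiments.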

THP-1 cells = assay: Cytotoxicity, CCK-8 assay; format: cell-based, human; settings: THP-1, normal and IL17RA-deficient cells, varying concentrations, 24 h
Summary of the method: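 THP-1 cells were cultured in RPMI1640 (0.05 mM β-mercaptoethanol, 10% FBS). They were made into M1 macrophages with 100 ng/ml PMA for 120 h, then 1 µg/ml LPS plus 20 ng/ml IFNγ for 24 h. IL17RA was knocked down by siRNA, with cells harvested at 48 h. Normal and knockdown cells (1 × 10⁴ cells/ml) received test compound at varied concentrations for 24 h. CCK-8 for 4 h; A450. Mean ± SEM, ≥3 independent experiments.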

HaCaT cells = assay: Cytotoxicity, CCK-8 assay; format: cell-based, human; settings: normal and IL17RA-deficient cells, varying concentrations, 24 h
Summary of the method: (§1)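 HaCaT and NIH3T3 cells were grown in DMEM with 10% FBS at 37 °C and 5% CO2. IL17RA was knocked down with siRNA and Lipofectamine 2000, and cells were harvested 48 h post-transfection. Normal and knockdown cells were seeded at 1 × 10⁴ cells/ml and exposed to a range of test compound concentrations for 24 h. CCK-8 was added for 4 h and absorbance read at 450 nm. Mean ± SEM, ≥3 independent experiments.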

NIH3T3 cells = assay: Cytotoxicity, CCK-8 assay; format: cell-based, murine; settings: NIH3T3, normal and IL17RA-deficient cells, varying concentrations, 24 h
Summary of the method: as §1

Human IL17RA protein [2] = molecular target: T3, Human IL17RA protein (human, UniProt Q96F46 33-320); assay: MST
Human IL17RA protein [3] = molecular target: T3, Human IL17RA protein; assay: SPR

IL17A, sequence (Q16552 24-155, species assumed): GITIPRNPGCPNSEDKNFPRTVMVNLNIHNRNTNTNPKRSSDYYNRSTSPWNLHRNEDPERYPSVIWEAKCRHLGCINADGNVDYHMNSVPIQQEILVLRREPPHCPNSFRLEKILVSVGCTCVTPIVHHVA

Secukinumab
ADA incidence rate [1]: < 1%

ASPVIYHL-NH2 [AL-8(0)]
EC50 for binding to IL17RC (IL17RC): no measurable
EC50 for binding to IL17A (IL17A): no measurable
EC50 for binding to IL17F (IL17F): no measurable
Cytotoxicity (cell viability, CCK-8) (RAW264.7 cells): not directly cytotoxic
Cytotoxicity (cell viability, CCK-8) (THP-1 cells): not directly cytotoxic
Cytotoxicity (cell viability, CCK-8) (HaCaT cells): not directly cytotoxic
Cytotoxicity (cell viability, CCK-8) (NIH3T3 cells): not directly cytotoxic

Ixekizumab
Immunogenicity [1]: variable immunogenicity

ASPVIYHL-NH2 [AL-8(0)]
Kd (Human IL17RA protein [2]): 89 nM
Kd (Human IL17RA protein [3]): 83 nM
